ChEMBL document CHEMBL3808334, “Synthesis and in vitro evaluation of novel triazine analogues as anticancer agents and their interaction studies with bovine serum albumin” (Eur J Med Chem, 2016)

Tests used:
Type in all cases: functional
[1] = Growth inhibition of human MOLT4 cells assessed as cell growth at 10^-8 M incubated for 48 hrs by sulforhodamine B assay; details: MOLT-4, 48 h, read-out: Activity
SK-MEL-5 = test: Growth inhibition of human SK-MEL-5 cells assessed as cell growth at 10^-7 M incubated for 48 hrs by sulforhodamine B assay; details: SK-MEL-5, 48 h, read-out: Activity
[2] = Growth inhibition of human HL-60(TB) cells incubated for 48 hrs by sulforhodamine B assay; details: HL-60, 48 h
Method in brief: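 Five-concentration, 48 h SRB screen (10-fold or ½-log dilutions from a 400× DMSO concentrate; 24 h preincubation at 37 °C, 5% CO₂; time-zero plate; A515). GI50 was solved from (Ti−Tz)/(C−Tz)×100 = 50. TGI was taken where Ti = Tz, and LC50 from (Ti−Tz)/[…].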

[3] = Growth inhibition of human PC3 cells assessed as cell growth at 10^-8 M incubated for 48 hrs by sulforhodamine B assay; details: PC-3, 48 h, read-out: Activity
[4] = Growth inhibition of human SNB75 cells assessed as cell growth at 10^-4 M incubated for 48 hrs by sulforhodamine B assay; details: SNB-75, 48 h, read-out: Activity
SR = test: Growth inhibition of human SR cells assessed as cell growth at 10^-4 M incubated for 48 hrs by sulforhodamine B assay; details: read-out: Activity
[5] = Growth inhibition of human HCC2998 cells incubated for 48 hrs by sulforhodamine B assay; details: HCC 2998, 48 h
Method in brief: (§1)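 Cells seeded at 5,000–40,000/well according to doubling time and preincubated 24 h at 37 °C, 5% CO2. Time-zero plates were TCA-fixed. DMSO concentrate was diluted in medium with 50 µg/ml gentamicin to give five concentrations (10-fold or ½ log steps), then exposed 48 h. Cells were TCA-fixed, stained with 0.4% SRB and read at 515 nm. Percent growth was taken against time-zero and control; GI50, TGI and LC50 derived.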

[6] = Growth inhibition of human PC3 cells assessed as cell growth at 10^-5 M incubated for 48 hrs by sulforhodamine B assay; details: PC-3, 48 h, read-out: Activity
[7] = Growth inhibition of human MOLT4 cells assessed as cell growth at 10^-5 M incubated for 48 hrs by sulforhodamine B assay; details: MOLT-4, 48 h, read-out: Activity
KM12 = test: Growth inhibition of human KM12 cells assessed as cell growth at 10^-8 M incubated for 48 hrs by sulforhodamine B assay; details: KM12, 48 h, read-out: Activity
MDA-MB-435 = test: Growth inhibition of human MDA-MB-435 cells assessed as cell growth at 10 uM incubated for 48 hrs by sulforhodamine B assay; details: MDA-MB-435, 48 h, read-out: Activity
[8] = Growth inhibition of human UO31 cells assessed as cell growth at 10^-5 M incubated for 48 hrs by sulforhodamine B assay; details: UO-31, 48 h, read-out: Activity
[9] = Growth inhibition of human LOXIMVI cells assessed as cell growth at 10^-6 M incubated for 48 hrs by sulforhodamine B assay; details: LOX IMVI, read-out: Activity
[10] = Growth inhibition of human PC3 cells assessed as cell growth at 10^-7 M incubated for 48 hrs by sulforhodamine B assay; details: PC-3, 48 h, read-out: Activity
[11] = Growth inhibition of human OVCAR3 cells assessed as cell growth at 10^-8 M incubated for 48 hrs by sulforhodamine B assay; details: OVCAR-3, 48 h, read-out: Activity
MDA-MB-468 = test: Growth inhibition of human MDA-MB-468 cells assessed as cell growth at 10^-6 M incubated for 48 hrs by sulforhodamine B assay; details: MDA-MB-468, 48 h, read-out: Activity
[12] = Growth inhibition of human SF295 cells assessed as cell growth at 10^-4 M incubated for 48 hrs by sulforhodamine B assay; details: SF-295, 48 h, read-out: Activity
[13] = Growth inhibition of human SNB19 cells incubated for 48 hrs by sulforhodamine B assay; details: SNB-19, 48 h
Method in brief: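 Cells were plated at 5,000–40,000 per well according to doubling time and preincubated 24 h at 37 °C in 5% CO2; time-zero plates were then TCA-fixed. Five concentrations (10-fold or ½-log dilutions, DMSO stock) were incubated 48 h. Cells were TCA-fixed, stained with 0.4% SRB and read at 515 nm. GI50 was taken where [(Ti−Tz)/(C−Tz)]×100 = 50.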

NCI-H322M = test: Growth inhibition of human NCI-H322M cells assessed as cell growth at 10^-5 M incubated for 48 hrs by sulforhodamine B assay; details: read-out: Activity
[14] = Growth inhibition of human OVCAR5 cells assessed as cell growth at 10^-7 M incubated for 48 hrs by sulforhodamine B assay; details: OVCAR-5, 48 h, read-out: Activity
[15] = Growth inhibition of human HCC2998 cells assessed as cell growth at 10^-6 M incubated for 48 hrs by sulforhodamine B assay; details: HCC 2998, 48 h, read-out: Activity; method in brief: as §1
NCI-H522 [16] = test: Growth inhibition of human NCI-H522 cells assessed as cell growth at 10^-5 M incubated for 48 hrs by sulforhodamine B assay; details: NCI-H522, 48 h, read-out: Activity
A498 = test: Growth inhibition of human A498 cells assessed as cell growth at 10^-6 M incubated for 48 hrs by sulforhodamine B assay; details: A498, 48 h, read-out: Activity
Method in brief: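 Five-dose assay: five concentrations from 10-fold or ½-log serial dilutions. Cells are plated at 5,000–40,000 per well according to doubling time, grown 24 h, then exposed 48 h at 37 °C, 5% CO₂. Fixed with cold 50% TCA (final addition) for 60 min at 4 °C and stained with 0.4% SRB in 1% acetic acid. Bound dye is solubilized in 10 mM Tris base and read at 515 nm. GI₅₀ is where [(Ti−Tz)/(C−Tz)]×100 = 50, with a time-zero plate as Tz.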

CCRF-CEM = test: Growth inhibition of human CCRF-CEM cells assessed as cell growth at 10^-8 M incubated for 48 hrs by sulforhodamine B assay; details: read-out: Activity
Method in brief: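 Leukemia line in the five-dose format: five concentrations from 10-fold or ½-log serial dilutions. Plated at 5,000–40,000 cells per well, preincubated 24 h, then compound added for 48 h at 37 °C, 5% CO₂. Sulforhodamine B absorbance read at 515 nm. Growth is computed against time-zero (Tz) and control (C) readings; GI₅₀ is where [(Ti−Tz)/(C−Tz)]×100 = 50.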

NCI-H522 [17] = test: Growth inhibition of human NCI-H522 cells assessed as cell growth at 10^-8 M incubated for 48 hrs by sulforhodamine B assay; details: NCI-H522, 48 h, read-out: Activity
[18] = read-out: LC50 (the source's name)
[19] = read-out: pLC50 (the source's name) (converted)

SMILES | growth at 0.01 µM [1] | growth at 0.1 µM (SK-MEL-5) | GI50 ([2]; read-out: GI50) | TGI ([2]; read-out: TGI) | GI50 ([2]; read-out: pGI50 (converted)) | TGI ([2]; read-out: pTGI (converted)) | growth at 0.01 µM [3] | growth at 100 µM [4] | growth at 100 µM (SR) | GI50 ([5]; read-out: GI50) | GI50 ([5]; read-out: pGI50 (converted)) | growth at 10 µM [6] | growth at 10 µM [7] | growth at 0.01 µM (KM12) | growth at 10 µM (MDA-MB-435) | growth at 10 µM [8] | growth at 1 µM [9] | growth at 0.1 µM [10] | growth at 0.01 µM [11] | growth at 1 µM (MDA-MB-468) | further results
Fc1ccc(-c2nc(Nc3ccc(-c4nc5ccccc5[nH]4)cc3)nc(N3CCOCC3)n2)cc1 | 98% | 101% | 1940 nM | 5.67 µM | 1950 nM | 5.62 µM | 100% | -33% | 1% | 3090 nM | 3090 nM | -20% | -23% | 95% | -38% | -30% | 91% | 105% | 102% | 106% | LC50 ([2]; read-out: LC50): > 100 µM; LC50 ([2]; read-out: pLC50 (converted)): > 100 µM; CC50 [5, 18]: > 100 µM; TGI ([5]; read-out: TGI): > 100 µM; CC50 [5, 19]: > 100 µM; TGI ([5]; read-out: pTGI (converted)): > 100 µM; growth at 100 µM [12]: -35%; GI50 ([13]; read-out: GI50): 3490 nM; CC50 [13, 18]: > 100 µM; TGI ([13]; read-out: TGI): > 100 µM; GI50 ([13]; read-out: pGI50 (converted)): 3470 nM; CC50 [13, 19]: > 100 µM; TGI ([13]; read-out: pTGI (converted)): > 100 µM; growth at 10 µM (NCI-H322M): 16%; growth at 0.1 µM [14]: 83%; growth at 1 µM [15]: 94%; growth at 10 µM (NCI-H522 [16]): -30%; growth at 1 µM (A498): 74%; growth at 0.01 µM (CCRF-CEM): 102%; growth at 0.01 µM (NCI-H522 [17]): 96%
c1ccc2[nH]c(-c3ccc(Nc4nc(N5CCCCC5)nc(N5CCOCC5)n4)cc3)nc2c1 | 99% | 93% | 2420 nM | 5.8 µM | 2400 nM | 5.75 µM | 96% | -33% | -11% | 3740 nM | 3720 nM | -4% | -11% | 101% | -27.3% | -35% | 89% | 98% | 103% | 106% | LC50 ([2]; read-out: LC50): > 100 µM; LC50 ([2]; read-out: pLC50 (converted)): > 100 µM; CC50 [5, 18]: > 100 µM; TGI ([5]; read-out: TGI): > 100 µM; CC50 [5, 19]: > 100 µM; TGI ([5]; read-out: pTGI (converted)): > 100 µM; growth at 100 µM [12]: -56%; GI50 ([13]; read-out: GI50): 3730 nM; CC50 [13, 18]: > 100 µM; TGI ([13]; read-out: TGI): 81.9 µM; GI50 ([13]; read-out: pGI50 (converted)): 3720 nM; CC50 [13, 19]: > 100 µM; TGI ([13]; read-out: pTGI (converted)): 81.3 µM; growth at 10 µM (NCI-H322M): 29%; growth at 0.1 µM [14]: 100%; growth at 1 µM [15]: 105%; growth at 10 µM (NCI-H522 [16]): -24%; growth at 1 µM (A498): 83%; growth at 0.01 µM (CCRF-CEM): 99%; growth at 0.01 µM (NCI-H522 [17]): 89%
c1ccc(-c2nc(Nc3ccc(-c4nc5ccccc5[nH]4)cc3)nc(N3CCOCC3)n2)cc1 | 96% | 104% | 31 nM | 0.601 µM | 30.9 nM | 0.603 µM | 99% | -90% | -28% | 1900 nM | 1910 nM | -72% | -53% | 98% | -81.1% | -78% | 29% | 106% | 105% | 102% | LC50 ([2]; read-out: LC50): 31.2 µM; LC50 ([2]; read-out: pLC50 (converted)): 30.9 µM; TGI ([5]; read-out: TGI): 3.99 µM; TGI ([5]; read-out: pTGI (converted)): 3.98 µM; growth at 100 µM [12]: -71%; GI50 ([13]; read-out: GI50): 1960 nM; TGI ([13]; read-out: TGI): 4.32 µM; GI50 ([13]; read-out: pGI50 (converted)): 1950 nM; TGI ([13]; read-out: pTGI (converted)): 4.37 µM; growth at 10 µM (NCI-H322M): -79%; growth at 0.1 µM [14]: 99%; growth at 1 µM [15]: 93%; growth at 10 µM (NCI-H522 [16]): -75%; growth at 1 µM (A498): 55%; growth at 0.01 µM (CCRF-CEM): 102%; growth at 0.01 µM (NCI-H522 [17]): 100%
Clc1ccc(-c2nc(Nc3ccc(-c4nc5ccccc5[nH]4)cc3)nc(N3CCOCC3)n2)cc1 | 98% | 102% | 216 nM | 0.567 µM | 214 nM | 0.562 µM | 98% | -26% | 5% | 358 nM | 355 nM | -89% | -72% | 98% | -86.1% | -86% | -64% | 101% | 99% | 25% | growth at 100 µM [12]: -10%; GI50 ([13]; read-out: GI50): 379 nM; GI50 ([13]; read-out: pGI50 (converted)): 380 nM; growth at 10 µM (NCI-H322M): -80%; growth at 0.1 µM [14]: 92%; growth at 1 µM [15]: 15%; growth at 10 µM (NCI-H522 [16]): -76%; growth at 1 µM (A498): 89%; growth at 0.01 µM (CCRF-CEM): 98%; growth at 0.01 µM (NCI-H522 [17]): 100%
